Calls of active or inactive are those of the source. The rule behind the calls is not given here.
Columns and labels:
[1] = biological target: T1, Eukaryotic translation initiation factor 2-alpha kinase 3 (Rattus norvegicus) (UniProt Q9Z1Z1); experiment: Inhibition of PERK activation in rat INS-1 cells assessed as suppression of tunicamycin-induced increase in ATF4 mRNA levels up to 10 uM after 8 hrs by qRT-PCR analysis; format: cell-based
T1 sequence (whole entry): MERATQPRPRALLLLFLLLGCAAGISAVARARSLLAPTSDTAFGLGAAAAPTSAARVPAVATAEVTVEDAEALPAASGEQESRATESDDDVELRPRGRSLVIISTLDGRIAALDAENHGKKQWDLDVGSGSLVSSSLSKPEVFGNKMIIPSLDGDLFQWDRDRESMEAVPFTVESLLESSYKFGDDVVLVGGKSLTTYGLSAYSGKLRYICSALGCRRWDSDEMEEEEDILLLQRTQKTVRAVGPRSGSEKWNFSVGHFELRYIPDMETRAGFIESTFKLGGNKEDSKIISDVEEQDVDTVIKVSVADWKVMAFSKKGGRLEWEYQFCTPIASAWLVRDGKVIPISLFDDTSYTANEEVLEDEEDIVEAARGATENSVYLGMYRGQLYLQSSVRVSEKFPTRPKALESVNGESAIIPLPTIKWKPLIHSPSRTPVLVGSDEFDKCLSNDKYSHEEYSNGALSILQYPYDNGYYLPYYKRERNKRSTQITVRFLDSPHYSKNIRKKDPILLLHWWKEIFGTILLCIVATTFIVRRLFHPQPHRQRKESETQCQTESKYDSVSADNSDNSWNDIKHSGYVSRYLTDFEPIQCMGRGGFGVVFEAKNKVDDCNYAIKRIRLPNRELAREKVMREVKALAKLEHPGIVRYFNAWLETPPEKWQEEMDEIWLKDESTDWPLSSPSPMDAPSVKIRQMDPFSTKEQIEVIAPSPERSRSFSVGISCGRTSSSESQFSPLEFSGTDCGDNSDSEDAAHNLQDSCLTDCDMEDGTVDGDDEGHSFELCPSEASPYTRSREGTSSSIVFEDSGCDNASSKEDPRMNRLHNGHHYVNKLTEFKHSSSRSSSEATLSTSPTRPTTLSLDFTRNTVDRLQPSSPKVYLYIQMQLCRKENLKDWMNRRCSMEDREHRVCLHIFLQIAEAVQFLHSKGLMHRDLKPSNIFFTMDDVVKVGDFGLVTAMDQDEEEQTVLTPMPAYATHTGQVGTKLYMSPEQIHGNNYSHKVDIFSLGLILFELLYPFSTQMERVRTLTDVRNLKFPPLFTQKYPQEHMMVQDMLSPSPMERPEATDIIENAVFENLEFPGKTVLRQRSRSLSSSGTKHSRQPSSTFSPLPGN
In short: (§1)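 INS-1 cells, 4×10^5 per well, were exposed to tunicamycin 0.1 μg/mL with compound or DMSO for 8 h. qRT-PCR for ATF4, CHOP, Bip, GRP94, or spliced XBP1 using splicing-specific primers. Values were normalized to cyclophilin A by ΔΔCt and given as fold over untreated control. Triplicate wells, 3 independent experiments.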

INS1 [2] = experiment: Protection against tunicamycin ER stress-induced suppression of PDX1 mRNA expression in rat INS-1 cells up to 1 uM after 24 hrs by qRT-PCR analysis; format: functional, cell-based
In short: (§2)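 INS-1 cells were exposed to tunicamycin 0.1 μg/mL with compound or DMSO for 24 h. INS1, INS2, PDX1 and MafA mRNA were measured by qRT-PCR and normalized to cyclophilin A by the comparative Ct method. Triplicate wells, 3 independent experiments.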

INS1 [3] = experiment: Cytoprotective activity against tunicamycin ER stress-induced apoptosis in rat INS-1 cells assessed as inhibition of tunicamycin-induced cleaved PARP expression up to 1 uM after 24 hrs by Western blot analysis; format: functional, cell-based
In short: (§3)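 INS-1 cells, 8×10^5 per 60-mm dish, were exposed to tunicamycin 0.1 μg/mL plus compound or DMSO for 24 h. 20 μg lysate protein was run on 7% SDS-PAGE and immunoblotted for cleaved caspase-3 and PARP (1:1000), with α-tubulin as loading control; 3 independent experiments.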

INS1 [4] = experiment: Protection against tunicamycin ER stress-induced suppression of INS1 mRNA expression in rat INS-1 cells up to 1 uM after 24 hrs by qRT-PCR analysis; format: functional, cell-based; in short: as §2
Beta-TC6 = experiment: Cytoprotective activity in mouse BetaTC6 cells assessed as protection against tunicamycin-induced ER stress-mediated reduction in cell viability after 3 days by CellTiter-Glo assay; format: functional, cell-based
In short: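 βTC6 cells, 3×10^3 per well, were exposed to tunicamycin 0.3 μg/mL with compound or DMSO for 72 h. Intracellular ATP was read by luminescence and expressed as fold of no-tunicamycin cells. Triplicate wells, three independent experiments.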

Mus musculus = experiment: Antidiabetic activity in STZ-induced diabetic C57BL/6 mouse model assessed as total pancreatic islet beta-cell area at 5 mg/kg, ip administrated qd with streptozotocin for 5 days followed by compound administration alone for 2 more weeks by DAPI-staining based confocal microscopic analysis (reference value: 30.2 +/- 7.9%); format: functional
In short: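 At the end of treatment in the STZ mouse model, pancreases were formalin-fixed, paraffin-embedded and serially sectioned at 100 μm intervals. Six sections were stained for insulin and glucagon with DAPI counterstain and imaged by confocal microscopy. Insulin-positive cells demarcated islets; total islet area per section and cells per islet were quantified.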

INS1 [5] = experiment: Cytoprotective activity against tunicamycin ER stress-induced apoptosis in rat INS-1 cells assessed as inhibition of tunicamycin-induced cleaved caspase3 expression up to 1 uM after 24 hrs by Western blot analysis; format: functional, cell-based; in short: as §3
[6] = biological target: T2, Cyclic AMP-dependent transcription factor ATF-6 alpha (Rattus norvegicus) (UniProt G3V909); experiment: Inhibition of tunicamycin ER stress-induced ATF6 activation in rat INS-1 cells assessed as suppression of increase in […] mRNA levels up to 10 uM after 8 hrs by qRT-PCR analysis; format: cell-based; in short: as §1
T2 sequence (whole entry): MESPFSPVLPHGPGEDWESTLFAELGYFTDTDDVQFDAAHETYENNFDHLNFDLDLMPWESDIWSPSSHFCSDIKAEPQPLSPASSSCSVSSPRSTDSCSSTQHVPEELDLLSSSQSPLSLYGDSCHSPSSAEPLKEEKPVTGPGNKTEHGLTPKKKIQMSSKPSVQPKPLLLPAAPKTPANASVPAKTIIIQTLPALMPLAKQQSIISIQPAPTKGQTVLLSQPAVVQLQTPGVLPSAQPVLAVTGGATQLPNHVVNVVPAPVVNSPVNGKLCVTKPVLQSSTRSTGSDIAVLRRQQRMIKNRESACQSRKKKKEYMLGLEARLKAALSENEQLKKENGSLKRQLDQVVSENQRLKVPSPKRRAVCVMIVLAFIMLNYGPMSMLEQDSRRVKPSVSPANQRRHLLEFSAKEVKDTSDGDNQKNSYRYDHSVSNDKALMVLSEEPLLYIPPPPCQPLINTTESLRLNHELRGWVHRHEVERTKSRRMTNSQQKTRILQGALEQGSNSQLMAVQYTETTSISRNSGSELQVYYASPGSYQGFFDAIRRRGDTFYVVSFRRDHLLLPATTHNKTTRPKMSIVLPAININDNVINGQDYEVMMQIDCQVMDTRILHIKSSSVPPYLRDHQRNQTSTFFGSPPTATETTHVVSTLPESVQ

With `O=C(NCc1ccc(C(F)(F)F)cc1)c1cccc(CN2CCCCC2)c1` the inhibition [1] was “Active”, the Activity (INS1 [2]) was “Active” and the inhibition (INS1 [3]) was “Active”. The Activity (INS1 [4]) was “Active”, the Activity (Beta-TC6) was “Dose-dependent effect” and the Activity (Mus musculus) was 67.4%. For the same compound, the inhibition (INS1 [5]) was “Active” and the inhibition [6] was “Active”.
